Laboratory results from ChEMBL document CHEMBL4002602, “Design, Synthesis of Novel, Potent, Selective, Orally Bioavailable Adenosine A2A Receptor Antagonists and Their Biological Evaluation” (J Med Chem, 2017).
The source made the active and inactive calls. The calls are words filed in the database; no cut-off is given here.

Experiments:
[1] = AUC (0 to t) in Wistar rat plasma at 10 mg/kg administered through oral gavage by LC/MS/MS analysis; type: ADME, organism-based
Rattus norvegicus = assay: Neuroprotective activity in 6-OHDA-lesioned Wistar rat model of parkinson disease assessed as increase in L-DOPA induced contralateral rotations at 100 mg/kg, po pretreated for 30 mins followed by benserazide addition and subsequent L-DOPA stimulation for 30 mins measured up to 2 hrs; type: functional, organism-based
In short: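 Male Wistar rats (295–305 g) anesthetized with ketamine/xylazine and given desipramine 10 mg/kg i.p. 30 min before 6-OHDA lesioning. At two weeks, rats were screened with apomorphine 0.05 mg/kg i.p. and kept only if they made ≥100 rotations in 1 h. Compound (30 or 100 mg/kg p.o., in 1% Tween 80/0.5% MC) was given 30 min before benserazide. L-DOPA 4 mg/kg i.p. followed 30 min later. Contralateral rotations counted over 2 h; one-way ANOVA with Dunnett's test.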

[2] = Ratio of AUC (0 to t) in Wistar rat brain to AUC (0 to t) in Wistar rat plasma at 10 mg/kg administered through oral gavage by LC/MS/MS analysis; type: ADME, organism-based; conditions: brain and plasma, read-out: Ratio AUC
In short: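 Male Wistar rats (230 ± 15 g), fasted overnight, water ad libitum; single oral dose of 10 mg/kg as suspension in 1% Tween 80/0.5% NaCMC, n=4. Blood and brain collected by discrete sampling at 0.5, 2, 4 and 8 h post dose. Brain washed in PBS and homogenised, plasma and homogenate precipitated with acetonitrile plus internal standard, LC/MS/MS; AUC0-t from non-compartmental analysis.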

Q: For `CCN(CC)C1CCC(C)(C(=O)Nc2nc3c(OC)ccc(N4CCOCC4)c3s2)CC1` (stereo not drawn), which AUC(0-t) [1] is on record?
A: 4.7 µM·h

Q: What about the Activity (Rattus norvegicus) of the same molecule?
A: Active

Q: And the Kp [2]?
A: 0.25
